Laboratory results as given in paper PMC4515944 (Planta medica, 2015).
Values after ≈ are worked out from the molar mass of the structure shown. Like-named read-outs stand apart in the source and are kept apart here. Blank lines part the entries; values can stand above or below the molecule they belong to.

What was measured:
[1] = system: Collagenase type V from Clostridium histolyticum; assay: Collagenase inhibition assay; assay type: biochemical; conditions: for IC50: incubation 37°C 10 min, reaction monitored 30 min; for inhibition rate: initial concentration 50 μg/mL
Procedure, shortened: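 Clostridium histolyticum collagenase (100 μg/mL initial) in 10 mM Tris-HCl pH 7.3 preincubated 10 min with test compound (1% DMSO final). MCA-Pro-Leu-Ala-Nva-DNP-Dap-Ala-Arg-NH2 (55.55 μg/mL initial) then added. Fluorescence ex 320/em 400 nm read at endpoint, or every 5 min over 30 min for AUC. Serial dilutions in triplicate, blank per concentration, % inhibition versus buffer control. Km by Lineweaver-Burk, substrate 4.17–166.67 μg/mL initial.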

[2] = molecular target: collagenase; conditions: cited from earlier work

Molecule: MCA-Pro-Leu-Ala-Nva-DNP-Dap-Ala-Arg-NH2 [MMP-2 fluorogenic substrate]
maximum velocity (Vmax) ([1]; Lineweaver Burk plot, enzyme 100 μg/mL (initial)): 212.76 µmol/min
Km ([1]; read-out: Km (final), Lineweaver Burk plot, final concentration): 12.9 µM
Km ([1]; read-out: Michaelis Menten constant (Km), Lineweaver Burk plot, enzyme 100 μg/mL (initial), initial substrate concentration): 51.7 µM

Molecule: COC1=C(NCC(=O)O)CC(O)(CO)CC1=N (stereo not shown) [palythine]
IC50 ([1]; final concentration): 38.82 µg/mL
IC50 ([1]; mean ± SD (n=3)): 159 ± 3.2 µM

Molecule: c1cnc2c(c1)ccc1cccnc12 [1,10-phenanthroline]
IC50 ([1]; final concentration): 42.86 µg/mL
IC50 ([1]; mean ± SD (n=3)): 238 ± 3.4 µM
IC50 described in literature ([2]; ref [16]): 70.4 µg/mL (≈ 391 µM)

Molecule: O=C(O[C@@H]1Cc2c(O)cc(O)cc2O[C@@H]1c1cc(O)c(O)c(O)c1)c1cc(O)c(O)c(O)c1 [epigallocatechingallate]
IC50 ([2]; ref [15]): 114 µg/mL (≈ 249 µM)

Next, values leading:

IC50, kinetic reading mode (AUC) ([1]; AUC 0-30 min, n=3): 11.95 μg/mL ± 1.28
IC50, endpoint reading mode ([1]; endpoint reading at 30 min, n=3): 11.07 μg/mL ± 0.95
IC50 ([1]; mean ± SD (n=3)): 18.8 ± 1.6 µM
inhibition rate ([1]; reaction temperature 30°C): 53.4%
inhibition rate ([1]; reaction temperature 37°C): 53.4%
inhibition rate ([1]; room temperature (RT)): 49.1%
Molecule: CC(C)C[C@H](NP(=O)(O)O[C@@H]1O[C@@H](C)[C@H](O)[C@@H](O)[C@H]1O)C(=O)N[C@@H](Cc1c[nH]c2ccccc12)C(=O)O [phosphoramidon]

IC50 ([1]; final concentration): 34.42 µg/mL
IC50 ([1]; mean ± SD (n=3)): 104 ± 3.7 µM
Molecule: COC1=C(NCC(=O)O)C[C@@](O)(CO)C/C1=N\[C@@H](CO)C(=O)O [shinorine]

IC50 ([1]; final concentration): 37.73 µg/mL
IC50 ([1]; mean ± SD (n=3)): 106 ± 2.3 µM
Molecule: COC1=C(NCC(=O)O)CC(O)(CO)CC1=N[C@H](C(=O)O)[C@@H](C)O (stereo partly shown) [porphyra]
